Data taken from ChEMBL document CHEMBL2057169, “Discovery of novel tricyclic compounds as squalene synthase inhibitors” (Bioorg Med Chem, 2012).

What was measured:
Hepatocyte = test: Inhibition of cholesterol synthesis in rat hepatocytes assessed as formation of cholesterol using [14C]mevalonolactone as substrate after 1 hr by radioactivity assay; assay type: functional, cell-based
In short: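 Rat hepatocytes isolated by two-step portal-vein perfusion (EGTA buffer, then 0.05% collagenase). Cells were kept if viability was over 80% by trypan blue and seeded at 10^6 cells/well in DMEM with 10% LPDS. Next day they got 5% LPDS medium with inhibitor at 0–3000 nM for 1 h at 37 °C, then [14C]mevalonolactone for 1 h. Lysates were saponified, [14C]cholesterol corrected by [3H]cholesterol recovery and BCA protein, and % inhibition taken versus 0 nM wells. Triplicate wells; three experiments.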

marmosets [1] = test: Lipid lowering effect in marmosets assessed as reduction in plasma total cholesterol level at 100 mg/kg, po administered once daily for 7 days; assay type: functional; conditions: Callitrichinae sp., in Callithrix jacchus, 168 h
In short: (§1)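 Common marmosets, n = 8 per group, matched for body weight and plasma lipids. They were dosed orally at 100 mg/kg in 0.5% methylcellulose (5 ml/kg) once daily for 7 days. Nonfasted blood was drawn before dosing and the morning after the last dose. HDL was precipitated, then its cholesterol assayed enzymatically; non-HDL = total minus HDL cholesterol. Change was expressed relative to pre-values.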

marmosets [2] = test: Lipid lowering effect in marmosets assessed as reduction in plasma HDL-cholesterol level at 100 mg/kg, po administered once daily for 7 days; assay type: functional; conditions: Callitrichinae sp., in Callithrix jacchus, 168 h; in short: as §1
Rattus norvegicus = test: Inhibition of cholesterol synthesis in Wistar rat liver assessed as reduction of [14C]-cholesterol level at 3 mg/kg, po administered as single dose measured after 1 hr by liquid scintillation counting; assay type: functional
In short: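 Male Wistar rats, 6 weeks old, n = 4-6, dosed orally at 3 mg/kg in 0.5% methylcellulose, with equimolar NaOH or NaHCO3 added; vehicle-only controls. At 1 h, [14C]mevalonic acid (5 µCi/5 ml/kg) was given ip, and rats were killed 1 h later.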

marmosets [3] = test: Lipid lowering effect in marmosets assessed as reduction in plasma non HDL-cholesterol level at 100 mg/kg, po administered once daily for 7 days; assay type: functional; conditions: Callitrichinae sp., in Callithrix jacchus, 168 h; in short: as §1
Squalene synthase = biological target: T1, Squalene synthase (Rattus norvegicus, UniProt Q02769); test: Inhibition of squalene synthase in rat hepatic cells; assay type: cell-based
T1 sequence (Q02769 whole entry): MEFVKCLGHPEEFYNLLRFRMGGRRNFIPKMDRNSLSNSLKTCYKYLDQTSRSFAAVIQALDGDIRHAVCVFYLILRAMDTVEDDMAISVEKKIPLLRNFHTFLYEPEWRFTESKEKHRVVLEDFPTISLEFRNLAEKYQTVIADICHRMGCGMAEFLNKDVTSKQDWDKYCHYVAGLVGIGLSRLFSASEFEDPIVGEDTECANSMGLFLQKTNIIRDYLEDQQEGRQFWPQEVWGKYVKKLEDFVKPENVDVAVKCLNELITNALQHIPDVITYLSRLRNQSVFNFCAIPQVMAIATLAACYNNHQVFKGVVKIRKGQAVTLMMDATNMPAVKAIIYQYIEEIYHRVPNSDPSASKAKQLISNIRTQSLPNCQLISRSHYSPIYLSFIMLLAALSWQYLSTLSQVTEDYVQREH

marmosets [4] = test: Lipid lowering effect in marmosets assessed as reduction in plasma triglyceride level at 100 mg/kg, po administered once daily for 7 days; assay type: functional; conditions: Callitrichinae sp., in Callithrix jacchus, 168 h; in short: as §1

For `COc1cccc([C@H]2O[C@H](CCn3nnc(CC(=O)O)n3)c3cccn3-c3ccc(Cl)cc32)c1OC`, the IC50 (Hepatocyte) was 36 nM, the inhibition in vivo at 100 mg/kg (marmosets [1]) was 14% and the inhibition in vivo at 100 mg/kg (marmosets [2]) was 6%. It also gave an inhibition in vivo at 3 mg/kg (Rattus norvegicus) of 86%, an inhibition in vivo at 100 mg/kg (marmosets [3]) of 21% and an IC50 (Squalene synthase) of 1.1 nM. It also gave an inhibition in vivo at 100 mg/kg (marmosets [4]) of 12%.
